In ChEMBL document CHEMBL3091329, “Discovery of tetrahydroisoquinoline-based CXCR4 antagonists” (ACS Med Chem Lett, 2013):

Assays:
[1] = Plasma concentration in Harlan C57BL/6 mouse at 10 mg/kg, sc after 1 hr by LC/MS/MS analysis; type: ADME, organism-based; parameters: dose 10 mg/kg, route subcutaneous
Outline: (§1)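 Harlan mice were given a single subcutaneous dose at 5, 10 or 20 mg/kg. Blood was sampled at multiple time points over about 8 h, and each sample was used for both total circulating WBC count and plasma drug level. Counts and concentrations were plotted against time for each dose.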

[2] = Plasma concentration in Harlan C57BL/6 mouse at 20 mg/kg, sc after 1 hr by LC/MS/MS analysis; type: ADME, organism-based; parameters: dose 20 mg/kg, route subcutaneous; outline: as §1
Mus musculus = assay: Induction of WBC mobilization in sc dosed Harlan C57BL/6 mouse after 1 to 8 hrs by LC/MS/MS analysis; type: functional, organism-based; outline: as §1
[3] = Oral bioavailability in jugular pre-cannulated CRL Sprague-Dawley rat at 10 mg/kg; type: ADME, organism-based; conditions: in vivo
Outline: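 Oral dosing by gavage at 10 mg/kg, with an i.v. arm at 2 mg/kg. Plasma AUC was calculated for each route, and F was obtained from the dose-normalised ratio of oral to i.v. AUC.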

[4] = AUC (0 to infinity) in jugular pre-cannulated CRL Sprague-Dawley rat at 10 mg/kg, po; type: ADME, organism-based; parameters: dose 10 mg/kg, route oral, time infinity; conditions: plasma
[5] = Elimination half life in jugular pre-cannulated Harlan Sprague-Dawley rat at 2 mg/kg, iv; type: ADME, organism-based; parameters: dose 2 mg/kg, route intravenous; conditions: in vivo, read-out: beta t1/2 (converted)
[6] = Half life in human liver microsomes at 1 uM incubated for 3 mins prior to NADPH addition by LC-MS/MS analysis; type: ADME
[7] = Half life in rat liver microsomes at 1 uM incubated for 3 mins prior to NADPH addition by LC-MS/MS analysis; type: ADME
[8] = Intrinsic clearance in mouse liver microsomes at 1 uM incubated for 3 mins prior to NADPH addition by LC-MS/MS analysis; type: ADME, Microsome; conditions: 0.05 h
[9] = Aqueous solubility in PBS at 7.4 after 90 mins by nephelometric analysis; type: physicochemical; conditions: pH 7.4
[10] = biological target: T1, C-X-C chemokine receptor type 3 (Homo sapiens) (UniProt P49682); assay: Inhibition of CXCR3 (unknown origin) at 10 uM relative to control
T1 sequence (whole entry): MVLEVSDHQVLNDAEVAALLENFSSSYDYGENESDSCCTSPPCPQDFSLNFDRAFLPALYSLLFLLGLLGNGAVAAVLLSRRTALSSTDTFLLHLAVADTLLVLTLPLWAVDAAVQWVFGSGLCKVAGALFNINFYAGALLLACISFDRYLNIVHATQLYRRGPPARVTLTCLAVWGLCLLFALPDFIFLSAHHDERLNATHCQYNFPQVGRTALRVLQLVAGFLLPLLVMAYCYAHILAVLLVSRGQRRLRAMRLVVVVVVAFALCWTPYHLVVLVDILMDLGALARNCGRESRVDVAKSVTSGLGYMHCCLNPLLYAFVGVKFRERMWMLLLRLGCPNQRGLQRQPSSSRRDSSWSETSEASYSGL

[11] = biological target: T2, C-X-C chemokine receptor type 2 (Homo sapiens) (UniProt P25025); assay: Inhibition of CXCR2 (unknown origin) at 10 uM relative to control
T2 sequence (whole entry): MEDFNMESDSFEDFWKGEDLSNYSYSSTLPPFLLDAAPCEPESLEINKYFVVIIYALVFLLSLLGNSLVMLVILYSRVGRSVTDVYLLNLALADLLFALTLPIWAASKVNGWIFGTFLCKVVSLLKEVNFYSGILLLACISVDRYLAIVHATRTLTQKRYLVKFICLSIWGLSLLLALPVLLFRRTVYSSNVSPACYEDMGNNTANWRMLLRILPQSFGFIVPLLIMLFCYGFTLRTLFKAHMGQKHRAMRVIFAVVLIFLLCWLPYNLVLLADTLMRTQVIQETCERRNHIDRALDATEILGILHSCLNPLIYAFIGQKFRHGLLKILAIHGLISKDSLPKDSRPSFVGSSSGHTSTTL

[12] = biological target: C-C chemokine receptor type 5 (Homo sapiens) (UniProt P51681); assay: Inhibition of CCR5 (unknown origin) at 10 uM relative to control
Chain of C-C chemokine receptor type 5 (Homo sapiens) (P51681 whole entry, looked up): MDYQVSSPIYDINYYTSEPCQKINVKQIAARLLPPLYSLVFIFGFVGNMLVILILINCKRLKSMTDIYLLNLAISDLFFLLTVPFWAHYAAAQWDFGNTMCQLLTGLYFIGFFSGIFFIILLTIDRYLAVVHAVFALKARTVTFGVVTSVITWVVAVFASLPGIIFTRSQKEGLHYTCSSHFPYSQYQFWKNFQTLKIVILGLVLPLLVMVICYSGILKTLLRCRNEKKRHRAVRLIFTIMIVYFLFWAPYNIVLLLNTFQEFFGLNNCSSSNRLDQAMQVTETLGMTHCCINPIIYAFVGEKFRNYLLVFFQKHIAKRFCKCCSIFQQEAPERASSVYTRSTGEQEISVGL

[13] = biological target: T3, C-C chemokine receptor type 6 (Homo sapiens) (UniProt P51684); assay: Inhibition of CCR6 (unknown origin) at 10 uM relative to control
T3 sequence (whole entry): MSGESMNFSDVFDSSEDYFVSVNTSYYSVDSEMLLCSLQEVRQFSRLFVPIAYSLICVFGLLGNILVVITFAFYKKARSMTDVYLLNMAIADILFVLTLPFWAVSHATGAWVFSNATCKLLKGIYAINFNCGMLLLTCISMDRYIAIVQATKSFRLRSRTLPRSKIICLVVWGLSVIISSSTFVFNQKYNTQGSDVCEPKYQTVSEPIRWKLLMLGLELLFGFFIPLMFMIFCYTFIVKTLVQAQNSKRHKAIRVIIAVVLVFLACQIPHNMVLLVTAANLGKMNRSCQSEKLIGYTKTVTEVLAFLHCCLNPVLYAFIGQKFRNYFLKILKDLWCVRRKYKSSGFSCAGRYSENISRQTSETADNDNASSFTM

[14] = biological target: T4, C-C chemokine receptor type 4 (Homo sapiens) (UniProt P51679); assay: Inhibition of CCR4 (unknown origin) at 10 uM relative to control
T4 sequence (whole entry): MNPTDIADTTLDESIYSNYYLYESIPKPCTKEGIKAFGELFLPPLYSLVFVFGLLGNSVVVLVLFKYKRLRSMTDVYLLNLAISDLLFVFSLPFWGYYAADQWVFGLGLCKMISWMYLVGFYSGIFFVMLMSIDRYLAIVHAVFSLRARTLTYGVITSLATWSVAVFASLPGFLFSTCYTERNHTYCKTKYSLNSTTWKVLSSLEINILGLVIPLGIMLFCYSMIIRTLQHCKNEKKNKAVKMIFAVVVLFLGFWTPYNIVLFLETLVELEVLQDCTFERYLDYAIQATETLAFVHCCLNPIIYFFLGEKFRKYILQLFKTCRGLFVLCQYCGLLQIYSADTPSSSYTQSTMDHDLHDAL

[15] = biological target: T5, C-C chemokine receptor type 3 (Homo sapiens) (UniProt P51677); assay: Inhibition of CCR3 (unknown origin) at 10 uM relative to control
T5 sequence (whole entry): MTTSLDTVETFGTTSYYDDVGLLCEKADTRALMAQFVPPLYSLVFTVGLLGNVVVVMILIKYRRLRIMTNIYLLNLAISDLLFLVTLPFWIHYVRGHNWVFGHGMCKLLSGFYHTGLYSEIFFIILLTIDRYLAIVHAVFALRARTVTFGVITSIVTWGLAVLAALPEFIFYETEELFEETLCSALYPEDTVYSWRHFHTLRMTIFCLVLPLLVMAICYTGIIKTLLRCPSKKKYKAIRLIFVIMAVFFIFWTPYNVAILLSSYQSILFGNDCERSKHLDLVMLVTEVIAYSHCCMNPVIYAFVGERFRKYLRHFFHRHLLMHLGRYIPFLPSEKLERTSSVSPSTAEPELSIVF

[16] = biological target: C-C chemokine receptor type 2 (Homo sapiens) (UniProt P41597); assay: Inhibition of CCR2B (unknown origin) at 10 uM relative to control
Chain of C-C chemokine receptor type 2 (Homo sapiens) (P41597 whole entry, looked up): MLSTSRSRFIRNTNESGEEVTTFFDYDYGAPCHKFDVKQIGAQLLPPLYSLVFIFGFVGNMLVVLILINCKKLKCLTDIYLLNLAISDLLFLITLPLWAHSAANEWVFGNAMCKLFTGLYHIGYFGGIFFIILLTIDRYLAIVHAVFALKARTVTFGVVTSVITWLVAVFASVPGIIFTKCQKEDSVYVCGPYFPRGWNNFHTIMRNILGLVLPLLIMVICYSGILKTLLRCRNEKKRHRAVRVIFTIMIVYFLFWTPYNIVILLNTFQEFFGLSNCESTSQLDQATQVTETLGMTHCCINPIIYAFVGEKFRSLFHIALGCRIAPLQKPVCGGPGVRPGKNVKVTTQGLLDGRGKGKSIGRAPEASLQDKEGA

[17] = biological target: C-X-C chemokine receptor type 4 (Homo sapiens, UniProt P61073)
Chain of C-X-C chemokine receptor type 4 (P61073 whole entry): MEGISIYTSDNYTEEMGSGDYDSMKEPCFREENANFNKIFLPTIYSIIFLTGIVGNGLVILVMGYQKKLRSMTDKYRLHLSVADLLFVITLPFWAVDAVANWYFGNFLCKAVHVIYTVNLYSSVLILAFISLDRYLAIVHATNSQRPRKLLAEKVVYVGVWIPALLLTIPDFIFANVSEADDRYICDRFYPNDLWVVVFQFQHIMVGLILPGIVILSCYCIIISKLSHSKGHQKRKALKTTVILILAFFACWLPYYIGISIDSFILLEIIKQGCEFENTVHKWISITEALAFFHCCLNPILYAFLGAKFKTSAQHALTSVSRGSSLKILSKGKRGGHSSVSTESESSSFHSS

For `NCCCCN(C[C@H]1Cc2ccccc2CN1)[C@H]1CCCc2cccnc21`, the concentration at 1 h [1] was 1020 ng/mL, the concentration at 1 h [2] was 1540 ng/mL and the Activity (Mus musculus) was “Dose-dependent effect”. The bioavailability [3] was 63%, the AUC(0-inf) [4] was 328 ng·h/mL and the half-life [5] was 1.2 h. The half-life at 1 µM [6] was over 1 h, the half-life at 1 µM [7] was 0.65 h and the CLH [8] was 64 µL/min/mg. For the same compound, the solubility kinetic at […] [9] was over 274 µM, the inhibition [10] was under 10% and the inhibition [11] was under 10%. It also gave an inhibition [12] of under 10%, an inhibition [13] of under 10% and an inhibition [14] of under 10%. The inhibition [15] was under 10%, the inhibition [16] was under 10% and the IC90 [17] was 240 nM.
